# “And” between values parts separate entries of the source, which are not always exact repeats. Identical values can stand only once. The source made the active and inactive calls. The rule behind the calls is not given here.
# Tests used:
# [1] = target: T1, Glycine receptor subunit alpha-1 (Homo sapiens, UniProt P23415); assay: Antagonist activity at human glycine alpha-1 receptor in HEK293 cells by FMP assay; format: functional, cell-based
# T1 sequence (P23415 whole entry): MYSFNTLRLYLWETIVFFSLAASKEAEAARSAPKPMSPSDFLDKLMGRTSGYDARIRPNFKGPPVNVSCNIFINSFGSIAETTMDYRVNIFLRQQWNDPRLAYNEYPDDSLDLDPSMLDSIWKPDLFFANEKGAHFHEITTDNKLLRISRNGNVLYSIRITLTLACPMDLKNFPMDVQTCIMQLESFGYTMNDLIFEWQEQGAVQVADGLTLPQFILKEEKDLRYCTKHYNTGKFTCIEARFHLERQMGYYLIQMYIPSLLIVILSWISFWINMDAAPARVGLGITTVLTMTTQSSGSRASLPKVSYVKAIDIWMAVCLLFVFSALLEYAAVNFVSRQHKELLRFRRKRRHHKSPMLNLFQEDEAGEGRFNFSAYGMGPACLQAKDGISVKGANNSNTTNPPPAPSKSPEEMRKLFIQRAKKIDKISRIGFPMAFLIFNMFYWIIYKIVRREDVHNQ
# [2] = target: T2, Neuronal acetylcholine receptor subunit alpha-7 (Homo sapiens, UniProt P36544); assay: Antagonist activity at human alpha-7 nAChR in tsA201 cells coexpressed with Ric3 by FMP assay; format: functional, cell-based
# Target sequence in this assay (P36544 whole entry): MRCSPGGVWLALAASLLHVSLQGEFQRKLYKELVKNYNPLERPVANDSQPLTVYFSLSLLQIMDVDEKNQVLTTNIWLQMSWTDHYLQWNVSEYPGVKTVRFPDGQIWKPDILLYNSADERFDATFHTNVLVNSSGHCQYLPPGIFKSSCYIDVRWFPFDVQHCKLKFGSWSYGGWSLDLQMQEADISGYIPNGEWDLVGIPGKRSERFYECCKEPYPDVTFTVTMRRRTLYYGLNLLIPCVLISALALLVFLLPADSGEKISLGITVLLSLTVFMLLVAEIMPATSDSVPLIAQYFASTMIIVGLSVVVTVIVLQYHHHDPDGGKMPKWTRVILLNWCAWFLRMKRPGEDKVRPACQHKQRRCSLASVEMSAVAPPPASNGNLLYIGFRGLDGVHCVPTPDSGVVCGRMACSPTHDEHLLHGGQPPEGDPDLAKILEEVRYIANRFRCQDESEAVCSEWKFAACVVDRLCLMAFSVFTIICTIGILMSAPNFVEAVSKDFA
# [3] = target: T3, 5-hydroxytryptamine receptor 3A (Homo sapiens, UniProt P46098); assay: Antagonist activity at human 5HT3A receptor expressed in HEK293 cells by FMP assay; format: functional, cell-based; settings: read-out: IC50
# T3 sequence (P46098 whole entry): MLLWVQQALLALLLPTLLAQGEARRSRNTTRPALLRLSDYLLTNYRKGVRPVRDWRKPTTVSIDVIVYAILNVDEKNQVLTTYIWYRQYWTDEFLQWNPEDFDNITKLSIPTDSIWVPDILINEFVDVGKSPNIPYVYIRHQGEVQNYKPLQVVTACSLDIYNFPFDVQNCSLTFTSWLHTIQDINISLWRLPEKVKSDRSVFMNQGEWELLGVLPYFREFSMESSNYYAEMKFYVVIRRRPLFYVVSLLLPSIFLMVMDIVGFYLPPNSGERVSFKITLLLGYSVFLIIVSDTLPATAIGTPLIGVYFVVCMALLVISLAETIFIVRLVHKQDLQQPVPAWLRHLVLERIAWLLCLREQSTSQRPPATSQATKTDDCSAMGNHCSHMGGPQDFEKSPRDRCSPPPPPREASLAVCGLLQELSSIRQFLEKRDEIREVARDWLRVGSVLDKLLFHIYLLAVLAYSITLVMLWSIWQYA
# [4] = Antagonist activity at human alpha7nAChR Y93A mutant co-expressed with human Ric3 in tsA201 cells by FMP assay; format: functional, cell-based
# [5] = Antagonist activity at human alpha-7 nAChR Y188A mutant coexpressed with human Ric3 in tsA201 cells by FMP assay; format: functional, cell-based
# [6] = Displacement of [3H]methyllycaconitine from chimeric alpha-7nAChR K145R mutant /5HT3A receptor in tsA201 cells; format: cell-based, Homo sapiens
# In short: (§1)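 tsA-201 cells transiently transfected with 4 µg WT or mutant α7/5-HT3A chimera and assayed 2 days later. Membranes washed twice at 50000g in 50 mM Tris-HCl pH 7.2. Incubated with 0.5 nM [3H]MLA and compound for 2.5 h at room temperature with shaking; nonspecific binding with 5 mM (S)-nicotine. PEI-soaked GF/C filtration, scintillation counting. Ki derived; duplicate, 3–7 experiments.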
# [7] = target: Neuronal acetylcholine receptor; alpha4/beta4 (Rattus norvegicus, UniProt P09483+P12392); assay: Displacement of [3H]epibatidine from recombinant rat alpha-4-beta-4 nAChr in HEK293 cell line; format: cell-based
# Sequence of Neuronal acetylcholine receptor; alpha4/beta4 (P09483 whole entry): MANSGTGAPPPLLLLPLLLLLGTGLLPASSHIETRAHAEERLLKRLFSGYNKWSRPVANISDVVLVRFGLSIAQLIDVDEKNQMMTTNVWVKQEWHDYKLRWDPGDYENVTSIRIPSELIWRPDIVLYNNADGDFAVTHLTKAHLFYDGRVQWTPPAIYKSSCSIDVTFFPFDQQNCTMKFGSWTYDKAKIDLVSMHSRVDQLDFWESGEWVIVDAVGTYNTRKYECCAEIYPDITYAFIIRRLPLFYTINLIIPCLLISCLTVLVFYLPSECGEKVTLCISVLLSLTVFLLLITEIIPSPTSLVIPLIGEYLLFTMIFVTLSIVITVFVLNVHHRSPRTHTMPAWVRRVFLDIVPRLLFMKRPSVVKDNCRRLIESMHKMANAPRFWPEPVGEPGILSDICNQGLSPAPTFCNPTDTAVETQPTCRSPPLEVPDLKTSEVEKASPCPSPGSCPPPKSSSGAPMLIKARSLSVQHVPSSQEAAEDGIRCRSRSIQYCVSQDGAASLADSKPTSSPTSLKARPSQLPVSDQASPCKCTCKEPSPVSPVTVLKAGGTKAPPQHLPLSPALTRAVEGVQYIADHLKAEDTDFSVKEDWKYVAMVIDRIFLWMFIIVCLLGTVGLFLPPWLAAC
# Sequence of Neuronal acetylcholine receptor; alpha4/beta4 (P12392 whole entry): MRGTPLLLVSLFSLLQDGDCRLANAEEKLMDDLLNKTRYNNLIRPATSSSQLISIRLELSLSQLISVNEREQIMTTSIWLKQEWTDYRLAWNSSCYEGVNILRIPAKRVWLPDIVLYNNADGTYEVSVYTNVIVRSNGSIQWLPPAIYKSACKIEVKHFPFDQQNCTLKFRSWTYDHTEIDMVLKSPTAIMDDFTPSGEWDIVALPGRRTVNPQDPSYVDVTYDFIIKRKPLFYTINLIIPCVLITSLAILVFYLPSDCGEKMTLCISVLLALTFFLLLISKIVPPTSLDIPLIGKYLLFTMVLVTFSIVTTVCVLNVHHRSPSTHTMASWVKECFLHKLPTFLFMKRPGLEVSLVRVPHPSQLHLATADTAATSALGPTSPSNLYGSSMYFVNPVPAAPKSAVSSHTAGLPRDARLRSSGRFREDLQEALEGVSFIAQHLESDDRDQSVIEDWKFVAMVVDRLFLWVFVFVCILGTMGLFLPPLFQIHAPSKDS
# [8] = target: T4, Neuronal acetylcholine receptor; alpha3/beta4 (Rattus norvegicus, UniProt P04757+P12392); assay: Antagonist activity at rat alpha3beta4 nAChR expressed in HEK293 cells by FMP assay; format: functional, cell-based, Homo sapiens; settings: read-out: IC50
# T4 sequence (P04757 whole entry): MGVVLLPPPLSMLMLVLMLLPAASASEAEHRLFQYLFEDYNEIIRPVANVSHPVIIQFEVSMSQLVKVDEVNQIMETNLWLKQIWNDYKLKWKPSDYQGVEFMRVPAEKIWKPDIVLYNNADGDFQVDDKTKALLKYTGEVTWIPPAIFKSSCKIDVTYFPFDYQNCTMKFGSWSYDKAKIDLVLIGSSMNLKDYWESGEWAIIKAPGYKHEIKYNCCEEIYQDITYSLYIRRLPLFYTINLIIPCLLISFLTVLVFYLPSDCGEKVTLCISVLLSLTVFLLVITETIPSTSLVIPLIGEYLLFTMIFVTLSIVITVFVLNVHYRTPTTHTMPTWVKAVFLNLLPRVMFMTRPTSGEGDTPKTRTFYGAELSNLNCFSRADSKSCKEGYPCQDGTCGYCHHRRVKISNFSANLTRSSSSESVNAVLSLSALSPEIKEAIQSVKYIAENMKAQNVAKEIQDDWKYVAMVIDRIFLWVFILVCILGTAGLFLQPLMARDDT
# T4 sequence (P12392 whole entry): as the sequence (P12392 whole entry) above
# [9] = Displacement of [3H]methyllycaconitine from chimeric alpha-7nAChR S150A mutant/5HT3A receptor in tsA201 cells; format: cell-based, Homo sapiens; in short: as §1
# tsA201 [10] = assay: Displacement of [3H]methyllycaconitine from chimeric alpha-7nAChR Y188A mutant/5-HT3A receptor in tsA201 cells; format: cell-based; settings: Homo sapiens; in short: as §1
# [11] = Displacement of [3H]methyllycaconitine from chimeric alpha-7nAChR Y168A mutant/5HT3A receptor in tsA201 cells; format: cell-based, Homo sapiens; in short: as §1
# tsA201 [12] = assay: Displacement of [3H]methyllycaconitine from chimeric alpha-7nAChR Y93A mutant/5HT3A receptor in tsA201 cells; format: cell-based; settings: Homo sapiens; in short: as §1
# cells = format: functional, cell-based; settings: Homo sapiens, HEK293
# [13] = Displacement of [3H]methyllycaconitine from chimeric alpha-7nAChR S148A mutant /5HT3A receptor in tsA201 cells; format: cell-based, Homo sapiens; in short: as §1
# tsA201 [14] = assay: Displacement of [3H]methyllycaconitine from chimeric alpha-7nAChR W55A/Y195A mutant /5HT3A receptor in tsA201 cells; format: cell-based; settings: Homo sapiens; in short: as §1
# [15] = Displacement of [3H]methyllycaconitine from chimeric alpha7nAChR W55Y mutant/5HT3A receptor in tsA201 cells; format: cell-based, Homo sapiens; in short: as §1
# [16] = target: T2, Neuronal acetylcholine receptor subunit alpha-7
# Target sequence in this assay (P36544 whole entry): as the sequence (P36544 whole entry) above
# [17] = Displacement of [3H]methyllycaconitine from chimeric alpha7nAChR K145A mutant/5HT3A receptor in tsA201 cells; format: cell-based, Homo sapiens; in short: as §1
# tsA201 [18] = assay: Displacement of [3H]methyllycaconitine from chimeric alpha-7nAChR W149A mutant/5HT3A receptor in tsA201 cells; format: cell-based; settings: Homo sapiens; in short: as §1
# [19] = Antagonist activity at human alpha7 nAChR W149Y mutant co-expressed with human Ric3 in tsA201 cells by FMP assay; format: functional, cell-based
# [20] = target: Neuronal acetylcholine receptor; alpha4/beta2 (Rattus norvegicus, UniProt P09483+P12390); assay: Displacement of [3H]epibatidine from rat recombinant alpha-4-beta-2 nAChR in HEK293 cell line; format: cell-based
# Sequence of Neuronal acetylcholine receptor; alpha4/beta2 (P09483 whole entry): as the sequence (P09483 whole entry) above
# Sequence of Neuronal acetylcholine receptor; alpha4/beta2 (P12390 whole entry): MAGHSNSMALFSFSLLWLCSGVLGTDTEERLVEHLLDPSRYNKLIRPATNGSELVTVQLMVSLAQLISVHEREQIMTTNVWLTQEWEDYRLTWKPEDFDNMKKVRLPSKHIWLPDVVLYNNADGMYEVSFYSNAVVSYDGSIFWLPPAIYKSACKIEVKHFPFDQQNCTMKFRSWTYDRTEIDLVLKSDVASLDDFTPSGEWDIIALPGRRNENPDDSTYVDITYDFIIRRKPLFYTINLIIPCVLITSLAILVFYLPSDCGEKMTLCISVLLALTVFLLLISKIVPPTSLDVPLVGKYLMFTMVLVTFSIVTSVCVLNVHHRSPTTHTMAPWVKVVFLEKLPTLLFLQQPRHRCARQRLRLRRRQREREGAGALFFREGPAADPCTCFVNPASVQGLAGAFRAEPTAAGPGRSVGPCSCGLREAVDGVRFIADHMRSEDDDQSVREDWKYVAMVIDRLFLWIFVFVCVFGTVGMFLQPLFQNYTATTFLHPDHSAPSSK
# [21] = target: T2, Neuronal acetylcholine receptor subunit alpha-7; assay: Displacement of [3H]methyllycaconitine from alpha7 nAChR in tsA201 cells co-expressed with Ric3; format: cell-based
# Target sequence in this assay (P36544 whole entry): as the sequence (P36544 whole entry) above
# [22] = target: T4, Neuronal acetylcholine receptor; alpha3/beta4; assay: Displacement of [3H]epibatidine from recombinant rat alpha-3-beta-4 nAChr in HEK293 cell line; format: cell-based
# [23] = Displacement of [3H]methyllycaconitine from chimeric alpha7nAChR R79A mutant/5HT3A receptor R79A mutant in tsA201 cells; format: cell-based, Homo sapiens; in short: as §1
# tsA201 [24] = assay: Displacement of [3H]methyllycaconitine from chimeric alpha-7nAChR W149Y mutant/5HT3A receptor W149Y mutant in tsA201 cells; format: cell-based; settings: Homo sapiens; in short: as §1
# [25] = target: T2, Neuronal acetylcholine receptor subunit alpha-7; assay: Displacement of [3H]methyllycaconitine from chimeric alpha7nAChR/5HT3A in tsA201 cells; format: cell-based
# Target sequence in this assay (P36544 23-502 limits assumed): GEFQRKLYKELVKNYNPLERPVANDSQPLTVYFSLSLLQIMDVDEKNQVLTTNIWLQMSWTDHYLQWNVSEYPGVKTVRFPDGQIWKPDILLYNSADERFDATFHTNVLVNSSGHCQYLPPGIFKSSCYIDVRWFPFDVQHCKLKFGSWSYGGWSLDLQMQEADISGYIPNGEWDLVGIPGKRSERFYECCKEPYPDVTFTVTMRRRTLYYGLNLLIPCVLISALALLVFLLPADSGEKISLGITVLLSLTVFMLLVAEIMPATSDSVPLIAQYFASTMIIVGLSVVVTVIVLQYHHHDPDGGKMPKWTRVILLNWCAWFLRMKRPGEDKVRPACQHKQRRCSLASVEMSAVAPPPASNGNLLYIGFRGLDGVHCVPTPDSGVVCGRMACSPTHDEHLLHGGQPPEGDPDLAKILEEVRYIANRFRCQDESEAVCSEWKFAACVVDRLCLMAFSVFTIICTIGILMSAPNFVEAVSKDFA
# [26] = Antagonist activity at human alpha-7 nAChR Y195A mutant coexpressed with human Ric3 in tsA201 cells by FMP assay; format: functional, cell-based
# [27] = Displacement of [3H]methyllycaconitine from chimeric alpha-7nAChR D197A mutant/5HT3A receptor in tsA201 cells; format: cell-based, Homo sapiens; in short: as §1
# [28] = Displacement of [3H]methyllycaconitine from chimeric alpha-7nAChR Y195F mutant/5HT3A receptor in tsA201 cells; format: cell-based, Homo sapiens; in short: as §1
# [29] = target: T2, Neuronal acetylcholine receptor subunit alpha-7; assay: Displacement of [3H]methyllycaconitine from human alpha-7 in tsA201 cells coexpressed with 5HT3A receptor; format: cell-based
# Target sequence in this assay (P36544 whole entry): as the sequence (P36544 whole entry) above
# [30] = Displacement of [3H]methyllycaconitine from chimeric alpha-7nAChR N107A mutant/5HT3A receptor in tsA201 cells; format: cell-based, Homo sapiens; in short: as §1
# [31] = Displacement of [3H]methyllycaconitine from chimeric alpha-7nAChR W55A mutant /5HT3A receptor in tsA201 cells; format: cell-based, Homo sapiens; in short: as §1
# [32] = Displacement of [3H]methyllycaconitine from chimeric alpha7nAChR Y195A mutant/5HT3A receptor in tsA201 cells; format: cell-based, Homo sapiens; in short: as §1
# [33] = target: T3, 5-hydroxytryptamine receptor 3A; assay: Displacement of [3H]GR65630 from human 5HT3A receptor in HEK293 cells; format: cell-based
smiles,measurement,setting,value
C[N+]12CC[C@@H]3[C@@H]4[C@@H]5[C@@H](OCC=C(C1)[C@@H]5C[C@@H]32)N1c2ccccc2[C@@]23CC[N+]5(C)CC6=CCO[C@H]([C@@H]([C@H]12)[C@H]6C[C@@H]35)N4c1ccccc1.[I-].[I-] (stereo partly drawn),IC50,[1],> 100000 nM
same,pIC50,[1]; hek293,< 4
same,IC50,[2]; read-out: IC50,1500 nM
same,IC50,[2]; read-out: pIC50 (converted),1480 nM
same,IC50,[3],30000 nM
same,IC50,[4]; read-out: IC50,1300 nM
same,IC50,[4]; read-out: pIC50 (converted),1320 nM
same,IC50,[5]; read-out: IC50,2500 nM
same,IC50,[5]; read-out: pIC50 (converted),2450 nM
same,Ki,[6],430 nM
same,pKi,[6],6.37
same,Ki,[7],> 100000 nM
same,pKi,[7]; hek293,< 4
same,IC50,[8],30000 nM
same,Ki,[9],500 nM
same,pKi,[9],6.3
same,Activity,tsA201 [10],inactive
same,Ki,[11],310 nM
same,pKi,[11],6.51
same,Activity,tsA201 [12],inactive
same,IC50,cells; read-out: IC50,> 100000 nM
same,IC50,cells; read-out: pIC50 (converted),> 100000 nM
same,Ki,[13],790 nM
same,pKi,[13],6.1
same,Activity,tsA201 [14],inactive
same,Ki,[15],300 nM
same,pKi,[15],6.53
same,IC50,[16],1500 nM and 1510 nM
same,Ki,[17],250 nM
same,pKi,[17],6.6
same,Activity,tsA201 [18],inactive
same,IC50,[19]; read-out: IC50,2700 nM
same,IC50,[19]; read-out: pIC50 (converted),2690 nM
same,pKi,[20]; hek293,< 4
same,Ki,[20]; read-out: Ki,> 100000 nM
same,Ki,[21]; read-out: Ki,210 nM
same,Ki,[21]; read-out: pKi (converted),200 nM
same,Ki,[22],30000 nM
same,Ki,[23],660 nM
same,pKi,[23],6.18
same,Activity,tsA201 [24],inactive
same,Ki,[25],330 nM
same,pKi,[25],6.48
same,IC50,[26]; read-out: IC50,7100 nM
same,IC50,[26]; read-out: pIC50 (converted),7080 nM
same,Ki,[27],550 nM
same,pKi,[27],6.26
same,Ki,[28],390 nM
same,pKi,[28],6.41
same,Ki,[29]; read-out: Ki,300 nM
same,Ki,[29]; read-out: pKi (converted),316 nM
same,Ki,[30],330 nM
same,pKi,[30],6.48
same,Ki,[31],850 nM
same,pKi,[31],6.07
same,Ki,[32],2900 nM
same,pKi,[32],5.54
same,Ki,[33],11000 nM

# From ChEMBL document CHEMBL1148788 (J Med Chem, 2007)
